Compound activity: PubChem BioAssay, several laboratories
Hits are enriched below; roughly 2.2% of the tested compounds scored in any of these assays.
NS3 helicase inh = inhibitors of HCV NS3 helicase, primary screen, biochemical, Cy5 molecular beacon fluorescence; Hepatitis C virus NS3 helicase; NS3 helicase DNA unwinding; inhibition, % at 10.9 µM; 290,000 tested, 0.56% active; AID 1800, 2009;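 active means inhibition above the mean of all tested compounds plus 3 SD, set per campaign, cut at about 35% in these data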;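 further: 0% = DMSO wells and 100% = thioflavine S control wells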
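Test system: hepatitis C virus NS3 helicase domain fragment enzyme. Also added: annealed dual-labelled DNA beacon duplex, ATP-started. Timing: 60 min unwinding reaction at 25 °C after ATP addition. Technique: Cy5 fluorescence. Measure: % inhibition of unwinding.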
FID counter = compounds displacing fluorescent DNA intercalator, primary screen, artefact control for HCV NS3 helicase inhibitor project, biochemical, FID fluorescence | DNA fluorescent intercalator displacement | inhibition, % at 7.9 µM | 290,000 tested, 0.17% active; in the data active means inhibition above about 37%;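 further: 0% = vehicle and 100% = reference compound; higher means more ethidium bromide displaced from hairpin DNA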
DAGLB inhibitor = DAGLB lipase inhibitors, primary screen, biochemical, fluorescence, HTS; Diacylglycerol lipase-beta (Homo sapiens), Q8NCG7; HEK293T DAGLB membrane lysate, EnzChek fluorogenic substrate; inhibition, % at 5.17 µM; 340,000 tested, 0.059% active; in the data active means inhibition above about 34%;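 further: 0% = enzyme with vehicle and 100% = wells lacking enzyme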
HCV core dimer = inhibitors of HCV core protein dimerization, primary screen, biochemical, TR-FRET, high-throughput; TR-FRET GST/Flag-core106 dimerization, 1536-well; inhibition, % at 5 µM; 300,000 tested, 0.33% active; AID 1899, 2009;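 active means inhibition above the mean of all tested compounds plus 3 SD, set per screening campaign, cut at about 45% in these data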
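System: GST/Flag-tagged HCV core106 proteins. Incubation: compound-protein-antibody incubation 4 h at 22.5 °C. Technique: HTRF with 340 nm excitation, 617/671 nm emission. Medium: KF-containing HEPES buffer, pH 7.45, DTT, CHAPS, BSA. Read-out: inhibition (%) from 671 over 617 nm ratio. Also added: Eu(K)-anti-GST 90 ng/mL plus XL665-anti-Flag 1 µg/mL.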
GRK2 aptamer HTS = compounds blocking aptamer binding on GRK2 – biochemical, human GRK2, bead flow cytometry, HTS, primary screen. Beta-adrenergic receptor kinase 1 (Homo sapiens), P25098. FAM-aptamer displacement from GRK2. inhibition of aptamer binding, % at 10 µM. 330,000 tested, 0.59% active. AID 488847, 2010;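 active means inhibition of aptamer binding above 40%, roughly 3 SD of noise, on plates passing a quality check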;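 further: median bead fluorescence of bound FAM aptamer so fluorescent compounds give negative values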
GPR7 antagonist = GPR7 receptor antagonists, primary screen, cell-based, fluorescence, single concentration; Neuropeptides B/W receptor type 1 (Homo sapiens), P48145; GPR7-expressing cells, fluorescence antagonist assay; inhibition, % at 4.4 µM; 290,000 tested, 1.1% active; AID 1861, 2009; in the data active means inhibition above about 16%, passing the limit was not always enough;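 further: cells stimulated with the agonist NPW; 0% = agonist with vehicle and 100% = vehicle without agonist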
Active calls of the source: *; . = no result given.

SMILES	NS3 helicase inh	FID counter	DAGLB inhibitor	HCV core dimer	GRK2 aptamer HTS	GPR7 antagonist
NS(=O)(=O)c1ccc(NC(=O)c2ccc(S(=O)(=O)N3CCc4ccccc43)cc2)cc1	-17	-18	0	58*	1	0
O=C(Nc1oc2ccccc2c(=O)c1-c1ccc(Br)cc1)c1ccco1	16	-18	3	63*	0	-6
CCC(C)NC(=O)Cn1cnc2sc(C)c(S(=O)(=O)N3CCN(c4ncccn4)CC3)c2c1=O (stereo unspecified)	1	-9	0	-2	0	-4
Cc1cccc(NC(=O)C2C3C=CC(C4CC34)C2C(=O)O)c1 (stereo unspecified)	-6	-4	-1	2	2	-4
CCCCCCCCCC(=O)O	.	.	0	.	1	.
Cc1ccc(/C=C2\SC(=S)N(CCC(=O)NNS(=O)(=O)c3ccc(C)cc3)C2=O)cc1	10	-7	1	8	0	21*
CC(C)CCSc1nc(N)c(C#N)cc1C#N	0	-2	-2	64*	0	-14
CCOC(=O)C1(CC2CCCCO2)CCN(Cc2cc3ccccc3[nH]2)CC1 (stereo unspecified)	-21	20	-3	-6	0	96*
CSc1ncc(CN2CCCC(C(=O)Nc3ccc(-c4ccco4)cc3)C2)cn1 (stereo unspecified)	-11	-25	2	57*	0	3
Cc1cccc(C)c1NC(=O)CN(C)C(=O)C1CC1C (stereo unspecified)	.	.	-1	.	1	.
O=C(O)CCC1c2cc3c4cc2OC2Oc5cc6c(cc51)C(CCC(=O)O)c1cc5c7cc1OC(O6)c1cc6cc(c1)Oc1cc(cc(C(=O)O)c1)Oc1cc8cc(c1)C(Oc1cc(c(cc1C5CCC(=O)O)C3CCC(=O)O)OC(O4)c1cc(cc(c1)Oc1cc(cc(C(=O)O)c1)O8)Oc1cc(cc(C(=O)O)c1)Oc1cc(cc2c1)Oc1cc(cc(C(=O)O)c1)O6)O7 (stereo unspecified)	.	.	.	61*	1	.
Cc1cc(=O)[nH]c2c1cnn2Cc1ccccc1	3	-1	0	-2	0	-5
COCCn1c(N)c(C(=O)c2cccc(S(=O)(=O)N3CCCCCC3)c2)c(=O)[nH]c1=O	.	.	1	.	1	.
COc1cc2ncnc(NCCCN3CCOCC3)c2cc1OC	30	76*	-1	-4	0	1
O=C(c1ccco1)N1CCCC(c2nc3c(nnn3Cc3ccc(Cl)cc3Cl)c(=O)[nH]2)C1 (stereo unspecified)	4	-48	3	12	2	-3
O=C(c1cccc(Br)c1)N1CCN(c2cnn(-c3ccccc3)c(=O)c2Cl)CC1	-8	-28	0	2	0	18
Cc1ccc(NC(=O)c2c3c(nc4ccccc24)CCC3)cc1	6	-9	0	18	2	0
CC(=O)N/C(=N\c1nc(C)cc(C)n1)Nc1ccccc1Cl	10	-7	-2	.	.	-8
CCC(NC(=O)Nc1nnc(C(F)(F)F)s1)(C(F)(F)F)C(F)(F)F	7	-6	-2	-3	0	29*
CC(=O)c1cccc(Nc2nc(-c3ccccc3)cs2)c1	-11	1	-6	3	1	-14
CC(C)(C)Cc1nnc(NC(=O)Cc2cccs2)s1	14	-15	.	51*	0	-3
CCc1nc(N2CCN(C(=S)NCCCOC)CC2)c2c3c(sc2n1)CCCC3	-2	-40	-3	-8	0	3
O=C1CC(/C=C/c2ccco2)=Nc2ccccc2N1	33	-19	4	58*	3	-11
O=C1CCCCC1Sc1nnc(Cc2cccs2)n1CCc1ccccc1 (stereo unspecified)	0	-24	-1	51*	4	7
CCOC(=O)c1cccc(N2C(N)=NC(N)=NC2(C)C)c1	2	-1	1	-7	0	16*
O=C(NCCOc1ccccc1)C1CCN(C(=O)Nc2ccccc2)CC1	.	.	1	.	.	.
CC(=O)Nc1cccc(C(=O)/C=C/c2ccc(Br)cc2)c1	-17	-10	6	7	0	20*
C#CCOCCOCCOCCNc1nc(N2CCN(C(=O)[C@H]([C@@H](C)CC)n3cc(CCCN=C(N)N)nn3)CC2)nc(N2CCN(C(=O)[C@H]([C@@H](C)CC)n3cc(CCCN=C(N)N)nn3)CC2)n1	-81	43*	.	.	.	-1
C=CCn1c(SCc2cc(=O)n3ccsc3n2)nnc1C1CCCCC1	15	-21	-3	69*	4	-10
